Laboratory results: ChEMBL document CHEMBL1938243, “Identification of novel, exosite-binding matrix metalloproteinase-13 inhibitor scaffolds” (Bioorg Med Chem Lett, 2011)
Calls of active or inactive are those of the source. The rule behind the calls is not given here.

Columns and labels:
Collagenase 3 [1] = target: T1, Collagenase 3 (Homo sapiens, UniProt P45452); experiment: Inhibition of human full length recombinant MMP13 using triple-helical fTHP-15 as substrate at 40 uM after 4 hrs by FRET assay
Outline: (§1)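 Inhibitors tested at 40 μM in a FRET assay with the triple-helical peptide substrate fTHP-15 (exosite-engaging), read as percent inhibition of enzyme activity. Enzyme levels: MMP-1 4 nM; MMP-2, MMP-9 and MMP-14 10 nM each; MMP-8 2 nM; MMP-13 2.3 nM.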

Neutrophil collagenase [2] = target: T2, Neutrophil collagenase (Homo sapiens, UniProt P22894); experiment: Inhibition of MMP8 expressed in CHO-K1 cells using triple-helical fTHP-15 as substrate at 40 uM after 4 hrs by FRET assay; outline: as §1
Target sequence in this assay (P22894 101-467 limits assumed): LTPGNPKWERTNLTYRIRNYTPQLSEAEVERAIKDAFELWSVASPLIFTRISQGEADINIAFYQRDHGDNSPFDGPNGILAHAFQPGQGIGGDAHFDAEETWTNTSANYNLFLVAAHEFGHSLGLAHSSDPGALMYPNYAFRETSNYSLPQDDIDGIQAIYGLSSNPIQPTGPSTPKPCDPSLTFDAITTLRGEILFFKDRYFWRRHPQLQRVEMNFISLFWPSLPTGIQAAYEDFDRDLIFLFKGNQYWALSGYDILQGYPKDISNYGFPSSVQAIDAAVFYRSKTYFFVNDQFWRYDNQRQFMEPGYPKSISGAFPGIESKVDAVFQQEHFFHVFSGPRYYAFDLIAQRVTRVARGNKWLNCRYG

[3] = target: Matrix metalloproteinase-14 (Homo sapiens) (UniProt P50281); experiment: Inhibition of MMP14 assessed as residual activity using Knight SSP as substrate at 100 uM after 1.5 to 4 hrs by spectrofluorometric analysis relative to control
[4] = target: Matrix metalloproteinase-14 (Homo sapiens) (UniProt P50281); experiment: Inhibition of MMP14 using triple-helical fTHP-15 as substrate at 40 uM after 4 hrs by FRET assay; outline: as §1
Collagenase 3 [5] = target: T1, Collagenase 3; experiment: Noncompetitive inhibition of human full length recombinant MMP13 using triple-helical fTHP-15 as substrate by Lineweaver-Burk plot analysis
Outline: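 Single-inhibitor kinetic assay of MMP-13 hydrolysis of the FRET triple-helical peptide fTHP-15, which engages protease exosites. Run to obtain the inhibition constant (Ki) and the inhibition modality, following previously described methods.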

[6] = target: 72 kDa type IV collagenase (Homo sapiens) (UniProt P08253); experiment: Inhibition of human MMP2 using triple-helical fTHP-15 as substrate at 40 uM after 4 hrs by FRET assay; outline: as §1
Sequence of 72 kDa type IV collagenase (Homo sapiens) (P08253 110-660 limits assumed): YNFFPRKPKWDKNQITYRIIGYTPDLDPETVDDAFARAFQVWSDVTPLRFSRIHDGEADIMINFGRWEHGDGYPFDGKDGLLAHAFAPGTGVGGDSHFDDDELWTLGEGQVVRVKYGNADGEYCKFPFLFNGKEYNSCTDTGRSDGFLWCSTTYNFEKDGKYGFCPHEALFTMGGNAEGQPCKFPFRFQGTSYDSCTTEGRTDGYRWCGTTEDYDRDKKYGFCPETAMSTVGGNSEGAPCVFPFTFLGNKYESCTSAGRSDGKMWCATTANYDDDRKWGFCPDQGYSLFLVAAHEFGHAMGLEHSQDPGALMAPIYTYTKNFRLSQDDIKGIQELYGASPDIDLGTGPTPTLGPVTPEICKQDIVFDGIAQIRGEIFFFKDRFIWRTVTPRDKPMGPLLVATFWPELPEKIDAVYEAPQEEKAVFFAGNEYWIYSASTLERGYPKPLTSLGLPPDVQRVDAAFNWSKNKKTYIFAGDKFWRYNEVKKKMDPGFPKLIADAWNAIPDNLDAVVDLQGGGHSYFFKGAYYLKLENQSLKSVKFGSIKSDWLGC

[7] = target: Macrophage metalloelastase (Homo sapiens) (UniProt P39900); experiment: Inhibition of MMP12 assessed as residual activity using Knight SSP as substrate at 100 uM after 1.5 to 4 hrs by spectrofluorometric analysis relative to control
Sequence of Macrophage metalloelastase (Homo sapiens) (P39900 106-470 limits assumed): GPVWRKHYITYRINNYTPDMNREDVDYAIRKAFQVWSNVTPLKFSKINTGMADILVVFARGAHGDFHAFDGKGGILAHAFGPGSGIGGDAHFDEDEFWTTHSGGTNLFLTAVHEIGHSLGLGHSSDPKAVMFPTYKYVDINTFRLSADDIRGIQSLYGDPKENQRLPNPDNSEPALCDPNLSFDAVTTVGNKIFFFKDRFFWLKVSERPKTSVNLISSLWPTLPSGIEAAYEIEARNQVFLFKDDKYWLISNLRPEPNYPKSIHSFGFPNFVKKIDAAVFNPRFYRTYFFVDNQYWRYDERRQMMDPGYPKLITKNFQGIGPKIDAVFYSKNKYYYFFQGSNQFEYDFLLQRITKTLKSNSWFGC

[8] = target: 72 kDa type IV collagenase (Homo sapiens) (UniProt P08253); experiment: Inhibition of human MMP2 assessed as residual activity using Knight SSP as substrate at 100 uM after 1.5 to 4 hrs by spectrofluorometric analysis relative to control
[9] = target: Matrix metalloproteinase-9 (Homo sapiens) (UniProt P14780); experiment: Inhibition of recombinant MMP9 using triple-helical fTHP-15 as substrate at 40 uM after 4 hrs by FRET assay; outline: as §1
Sequence of Matrix metalloproteinase-9 (Homo sapiens) (P14780 whole entry): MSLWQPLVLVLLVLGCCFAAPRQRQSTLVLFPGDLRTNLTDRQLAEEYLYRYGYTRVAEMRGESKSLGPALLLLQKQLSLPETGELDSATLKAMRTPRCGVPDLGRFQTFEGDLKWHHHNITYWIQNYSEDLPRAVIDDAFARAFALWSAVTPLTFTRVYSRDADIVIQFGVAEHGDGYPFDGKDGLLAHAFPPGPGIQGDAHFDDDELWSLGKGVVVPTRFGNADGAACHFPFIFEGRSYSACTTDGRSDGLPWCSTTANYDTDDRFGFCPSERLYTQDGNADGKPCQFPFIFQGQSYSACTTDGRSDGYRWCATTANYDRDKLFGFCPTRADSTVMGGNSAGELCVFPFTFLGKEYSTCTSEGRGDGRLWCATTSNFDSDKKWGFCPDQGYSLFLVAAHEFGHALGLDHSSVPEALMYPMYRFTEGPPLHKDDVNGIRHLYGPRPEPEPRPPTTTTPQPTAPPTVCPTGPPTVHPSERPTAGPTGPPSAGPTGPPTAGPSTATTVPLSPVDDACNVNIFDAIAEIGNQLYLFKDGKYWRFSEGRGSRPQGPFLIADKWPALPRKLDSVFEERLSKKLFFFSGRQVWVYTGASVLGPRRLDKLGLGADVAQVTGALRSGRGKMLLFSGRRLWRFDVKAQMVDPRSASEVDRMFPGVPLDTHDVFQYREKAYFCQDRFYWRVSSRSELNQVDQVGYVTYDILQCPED

[10] = target: T3, Interstitial collagenase (Homo sapiens) (UniProt P03956); experiment: Inhibition of MMP1 expressed in Escherichia coli assessed as residual activity using Knight SSP as substrate at 100 uM after 1.5 to 4 hrs by spectrofluorometric analysis relative to control
T3 sequence (whole entry): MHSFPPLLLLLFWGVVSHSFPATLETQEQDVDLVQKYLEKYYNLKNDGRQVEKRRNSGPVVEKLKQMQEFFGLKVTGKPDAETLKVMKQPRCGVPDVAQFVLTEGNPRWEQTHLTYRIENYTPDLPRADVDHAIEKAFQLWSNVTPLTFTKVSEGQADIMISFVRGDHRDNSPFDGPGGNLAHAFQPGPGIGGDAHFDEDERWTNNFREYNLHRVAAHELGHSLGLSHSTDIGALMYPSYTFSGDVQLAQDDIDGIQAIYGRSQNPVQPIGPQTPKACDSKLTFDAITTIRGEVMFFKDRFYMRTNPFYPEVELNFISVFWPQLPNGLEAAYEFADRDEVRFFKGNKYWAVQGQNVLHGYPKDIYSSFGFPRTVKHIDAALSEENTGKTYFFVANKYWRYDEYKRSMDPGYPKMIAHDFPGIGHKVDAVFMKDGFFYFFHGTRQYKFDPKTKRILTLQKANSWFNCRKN

Neutrophil collagenase [11] = target: T2, Neutrophil collagenase; experiment: Inhibition of MMP8 expressed in CHO-K1 cells assessed as residual activity using Knight SSP as substrate at 100 uM after 1.5 to 4 hrs by spectrofluorometric analysis relative to control; format: cell-based
Target sequence in this assay (P22894 101-467 limits assumed): as the sequence (P22894 101-467 limits assumed) above

[12] = target: T3, Interstitial collagenase (Homo sapiens); experiment: Inhibition of MMP1 expressed in Escherichia coli using triple-helical fTHP-15 as substrate at 40 uM after 4 hrs by FRET assay; outline: as §1
Interstitial collagenase = target: T4, Interstitial collagenase (Homo sapiens, UniProt P03956); experiment: Inhibition of MMP1 expressed in Escherichia coli using triple-helical fTHP-15 as substrate after 4 hrs by FRET assay
T4 sequence (P03956 whole entry): T3 sequence (whole entry)

[13] = target: Stromelysin-1 (Homo sapiens) (UniProt P08254); experiment: Inhibition of MMP3 expressed in Escherichia coli assessed as residual activity using Knight SSP as substrate at 100 uM after 1.5 to 4 hrs by spectrofluorometric analysis relative to control
Sequence of Stromelysin-1 (Homo sapiens) (P08254 100-477 limits assumed): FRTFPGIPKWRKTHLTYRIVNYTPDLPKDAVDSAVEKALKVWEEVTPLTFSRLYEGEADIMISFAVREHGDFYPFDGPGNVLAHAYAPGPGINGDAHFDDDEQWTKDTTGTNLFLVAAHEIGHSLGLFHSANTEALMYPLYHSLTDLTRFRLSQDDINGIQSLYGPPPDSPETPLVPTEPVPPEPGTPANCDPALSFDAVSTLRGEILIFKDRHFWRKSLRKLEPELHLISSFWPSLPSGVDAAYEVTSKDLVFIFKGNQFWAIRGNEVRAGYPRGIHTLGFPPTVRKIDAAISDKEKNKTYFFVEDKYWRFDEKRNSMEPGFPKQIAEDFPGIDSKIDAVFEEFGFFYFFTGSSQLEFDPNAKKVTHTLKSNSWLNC

Collagenase 3 [14] = target: T1, Collagenase 3; experiment: Inhibition of human full length recombinant MMP13 assessed as residual activity using Knight SSP as substrate at 100 uM after 1.5 to 4 hrs by spectrofluorometric analysis relative to control
[15] = target: T5, Matrix metalloproteinase-20 (Homo sapiens) (UniProt O60882); experiment: Inhibition of MMP20 assessed as residual activity using Knight SSP as substrate at 100 uM after 1.5 to 4 hrs by spectrofluorometric analysis relative to control
T5 sequence (whole entry): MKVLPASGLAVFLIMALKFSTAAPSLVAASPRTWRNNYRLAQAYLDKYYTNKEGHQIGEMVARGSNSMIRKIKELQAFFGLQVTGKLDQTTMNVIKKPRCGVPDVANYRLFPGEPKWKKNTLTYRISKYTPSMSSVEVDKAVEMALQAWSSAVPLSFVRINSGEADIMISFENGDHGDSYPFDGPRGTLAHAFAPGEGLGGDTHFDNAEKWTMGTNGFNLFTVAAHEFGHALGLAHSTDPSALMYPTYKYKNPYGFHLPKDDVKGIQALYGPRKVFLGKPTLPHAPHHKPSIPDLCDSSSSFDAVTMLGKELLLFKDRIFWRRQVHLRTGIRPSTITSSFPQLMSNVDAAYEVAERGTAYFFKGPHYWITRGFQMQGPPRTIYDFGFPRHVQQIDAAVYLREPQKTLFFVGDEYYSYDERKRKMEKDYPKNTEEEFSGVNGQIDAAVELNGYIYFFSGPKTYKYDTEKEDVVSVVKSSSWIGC

Neutrophil collagenase [16] = target: T2, Neutrophil collagenase; experiment: Inhibition of MMP8 expressed in CHO-K1 cells using triple-helical fTHP-15 as substrate after 4 hrs by FRET assay; format: cell-based
Target sequence in this assay (P22894 whole entry): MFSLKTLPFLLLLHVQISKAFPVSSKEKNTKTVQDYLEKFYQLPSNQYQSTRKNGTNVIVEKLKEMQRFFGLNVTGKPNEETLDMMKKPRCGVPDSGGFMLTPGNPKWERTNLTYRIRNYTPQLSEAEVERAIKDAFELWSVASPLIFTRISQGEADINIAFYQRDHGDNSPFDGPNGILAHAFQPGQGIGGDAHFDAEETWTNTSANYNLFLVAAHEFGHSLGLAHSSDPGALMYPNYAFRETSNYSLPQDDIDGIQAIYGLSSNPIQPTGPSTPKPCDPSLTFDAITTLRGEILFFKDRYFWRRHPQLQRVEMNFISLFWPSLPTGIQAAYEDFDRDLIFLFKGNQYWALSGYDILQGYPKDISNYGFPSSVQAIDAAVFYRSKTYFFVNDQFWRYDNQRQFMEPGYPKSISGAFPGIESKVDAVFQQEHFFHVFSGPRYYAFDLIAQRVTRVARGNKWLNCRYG

[17] = target: Disintegrin and metalloproteinase domain-containing protein 17 (Homo sapiens) (UniProt P78536); experiment: Inhibition of TACE at 40 uM
Sequence of Disintegrin and metalloproteinase domain-containing protein 17 (Homo sapiens) (P78536 whole entry, the tested form may be a part): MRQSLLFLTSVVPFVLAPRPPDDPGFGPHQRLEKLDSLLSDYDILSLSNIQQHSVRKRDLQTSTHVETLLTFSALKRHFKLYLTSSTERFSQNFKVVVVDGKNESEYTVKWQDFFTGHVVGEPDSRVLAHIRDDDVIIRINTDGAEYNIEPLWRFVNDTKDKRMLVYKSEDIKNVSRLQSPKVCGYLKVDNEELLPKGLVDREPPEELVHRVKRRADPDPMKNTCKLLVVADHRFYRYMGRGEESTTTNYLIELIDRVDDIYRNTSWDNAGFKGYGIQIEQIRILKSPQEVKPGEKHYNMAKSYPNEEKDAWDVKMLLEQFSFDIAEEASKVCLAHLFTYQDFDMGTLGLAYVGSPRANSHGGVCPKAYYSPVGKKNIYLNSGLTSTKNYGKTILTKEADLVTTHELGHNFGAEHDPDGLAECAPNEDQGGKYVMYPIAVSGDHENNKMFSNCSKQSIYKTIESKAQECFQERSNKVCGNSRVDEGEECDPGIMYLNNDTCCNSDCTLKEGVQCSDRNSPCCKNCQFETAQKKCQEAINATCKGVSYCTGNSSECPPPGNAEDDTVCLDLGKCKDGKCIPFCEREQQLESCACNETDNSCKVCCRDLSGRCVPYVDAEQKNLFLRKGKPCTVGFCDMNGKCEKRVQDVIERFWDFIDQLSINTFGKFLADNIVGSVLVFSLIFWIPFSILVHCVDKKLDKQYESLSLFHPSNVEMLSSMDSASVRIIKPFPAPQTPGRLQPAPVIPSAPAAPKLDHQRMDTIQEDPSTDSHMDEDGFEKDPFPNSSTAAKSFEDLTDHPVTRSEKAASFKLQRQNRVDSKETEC

Cc1oc(-c2cccc(Cl)c2)cc1CSc1nc2c(c(=O)[nH]1)CCC2
inhibition (Collagenase 3 [1]): inactive

O=C(O)c1ccc(CSc2nc3c(c(=O)[nH]2)CCC3)cc1
inhibition (Collagenase 3 [1]): 2.2%

Cc1nc(SCc2ccc(Br)cc2)nc(O)c1C
inhibition (Collagenase 3 [1]): 55.8%
inhibition (Neutrophil collagenase [2]): 20%

CCCc1cc(O)nc(SCc2ccc(Cl)cc2)n1
inhibition (Collagenase 3 [1]): inactive

O=c1[nH]c(SCc2ccc(Cl)cc2)nc2c1C(Cc1ccccc1)CC2 (stereo not given)
inhibition (Collagenase 3 [1]): 37.7%

CC(=O)Nc1c(O)nc(SCc2ccc(Cl)cc2)nc1O
inhibition (Collagenase 3 [1]): inactive

Nc1cc(O)nc(SCc2ccc(Cl)cc2)n1
inhibition (Collagenase 3 [1]): 37%

Oc1nc(SCc2ccc(Cl)cc2)nc2c1CCC2
inhibition (Collagenase 3 [1]): 49.1%
Activity [3]: 107%
inhibition [4]: 22%
Ki (Collagenase 3 [5]): 3.8 µM
inhibition (Neutrophil collagenase [2]): 17%
inhibition [6]: 25%
Activity [7]: 91.6%
Activity [8]: 83%
inhibition [9]: 10%
Activity [10]: 92.7%
Activity (Neutrophil collagenase [11]): 81.7%
inhibition [12]: 0%
IC50 (Interstitial collagenase): > 40 µM
Activity [13]: 96%
Activity (Collagenase 3 [14]): 44%
Activity [15]: 105%
IC50 (Neutrophil collagenase [16]): > 40 µM
inhibition [17]: inactive

Cc1ccc(CSc2nc3c(c(=O)[nH]2)CCC3)cc1
Ki (Collagenase 3 [5]): 0.824 µM
IC50 (Interstitial collagenase): > 40 µM
IC50 (Neutrophil collagenase [16]): > 40 µM

O=c1[nH]c(SCCc2ccccc2)nc2c1CCC2
inhibition (Collagenase 3 [1]): 7.7%

O=S(=O)(Nc1cc(O)nc(SCc2ccc(Cl)cc2)n1)c1ccccc1
inhibition (Collagenase 3 [1]): 31.2%

Cc1ccc(CSc2nc(O)c3c(n2)CCC3)cc1
inhibition (Collagenase 3 [1]): 67%
Activity [3]: 100%
inhibition [4]: 20%
inhibition (Neutrophil collagenase [2]): 0%
inhibition [6]: 19%
Activity [7]: 77.3%
Activity [8]: 97.6%
inhibition [9]: 7%
Activity [10]: 106%
Activity (Neutrophil collagenase [11]): 106%
inhibition [12]: 0%
Activity [13]: 100%
Activity (Collagenase 3 [14]): 38.6%
Activity [15]: 101%
inhibition [17]: inactive

CCCCSc1nc(O)c2c(n1)CCC2
inhibition (Collagenase 3 [1]): 17.1%

O=c1[nH]c(SCCCc2ccccc2)nc2c1CCC2
inhibition (Collagenase 3 [1]): 7.2%

C#CCSc1nc2c(c(=O)[nH]1)CCC2
inhibition (Collagenase 3 [1]): 10.3%

Oc1nc(SCc2ccc(Cl)cc2)nc2ccccc12
inhibition (Collagenase 3 [1]): inactive

Cc1cccc(CSc2nc(O)c3c(n2)CCCC3)c1
inhibition (Collagenase 3 [1]): inactive

O=c1[nH]c(SCc2ccc(Cl)cc2)nc(O)c1Cc1ccccc1
inhibition (Collagenase 3 [1]): inactive

COC(=O)c1ccc(CSc2nc3c(c(=O)[nH]2)CCC3)cc1
inhibition (Collagenase 3 [1]): 61%
Activity [3]: 104%
inhibition [4]: 31%
Ki (Collagenase 3 [5]): 1.53 µM
inhibition (Neutrophil collagenase [2]): 8%
inhibition [6]: 26%
Activity [7]: 80.6%
Activity [8]: 84.7%
inhibition [9]: 16%
Activity [10]: 102%
Activity (Neutrophil collagenase [11]): 93.8%
inhibition [12]: 0%
IC50 (Interstitial collagenase): > 40 µM
Activity [13]: 100%
Activity (Collagenase 3 [14]): 35.1%
Activity [15]: 96.4%
IC50 (Neutrophil collagenase [16]): > 40 µM
inhibition [17]: inactive

Cc1cccc(CSc2nc3c(c(=O)[nH]2)CCC3)c1
inhibition (Collagenase 3 [1]): 45.2%

O=c1[nH]c(SCc2ccc(OC(F)(F)F)cc2)nc2c1CCC2
inhibition (Collagenase 3 [1]): 34.4%

O=C(CSc1nc2c(c(=O)[nH]1)CCC2)c1ccccc1
inhibition (Collagenase 3 [1]): inactive

O=C(CSc1nc2c(c(=O)[nH]1)C(Cc1ccccc1)CC2)c1ccccc1 (stereo not given)
inhibition (Collagenase 3 [1]): 16%

Oc1[nH]c(SCc2ccc(Cl)cc2)nc2nncc1-2
inhibition (Collagenase 3 [1]): inactive

Oc1nc(SCc2ccc(Cl)cc2)nc2ccsc12
inhibition (Collagenase 3 [1]): 36.6%

O=c1[nH]c(SCc2coc(-c3cccc(Cl)c3)n2)nc2c1CCC2
inhibition (Collagenase 3 [1]): inactive

CS(=O)(=O)c1ccc(CSc2nc3c(c(=O)[nH]2)CCC3)cc1
inhibition (Collagenase 3 [1]): 46.7%

Cc1ccccc1S(=O)(=O)Nc1cc(=O)[nH]c(SCc2ccc(Cl)cc2)n1
inhibition (Collagenase 3 [1]): 30.5%

Cc1cc(=O)[nH]c(SCc2ccc(Cl)cc2)n1
inhibition (Collagenase 3 [1]): 32.9%
